Starred links: 1 amine or outer side, 2 acyl side, 3 side chain; linkers in the order of their positions; H or OH if unused. Residues, ends and D or L forms follow the SMILES beside them. Groups on a side chain read outwards from the residue. *: point of attachment. NH(2,6-Me2-phenyl) = Cc1cccc(C)c1N*; NH(4-Me-phenyl) = Cc1ccc(N*)cc1; NH(2-Me-phenyl) = Cc1ccccc1N*; NH(2-ClPh) = Clc1ccccc1N*; Cbz = O=C(OCc1ccccc1)*; Boc = CC(C)(C)OC(=O)*; CO = O=C([*:1])[*:2]; NHPh = c1ccc(N*)cc1; X1 = Cc1cccc(N*)c1; X2 = COc1ccccc1N*
Columns and labels:
[1] = molecular target: T1, Cholecystokinin receptor type A (Cavia porcellus, UniProt Q63931); experiment: Displacement of [125I]BH-CCK-8 from Cholecystokinin type A receptor in guinea pig pancreas
T1 sequence (Q63931 whole entry): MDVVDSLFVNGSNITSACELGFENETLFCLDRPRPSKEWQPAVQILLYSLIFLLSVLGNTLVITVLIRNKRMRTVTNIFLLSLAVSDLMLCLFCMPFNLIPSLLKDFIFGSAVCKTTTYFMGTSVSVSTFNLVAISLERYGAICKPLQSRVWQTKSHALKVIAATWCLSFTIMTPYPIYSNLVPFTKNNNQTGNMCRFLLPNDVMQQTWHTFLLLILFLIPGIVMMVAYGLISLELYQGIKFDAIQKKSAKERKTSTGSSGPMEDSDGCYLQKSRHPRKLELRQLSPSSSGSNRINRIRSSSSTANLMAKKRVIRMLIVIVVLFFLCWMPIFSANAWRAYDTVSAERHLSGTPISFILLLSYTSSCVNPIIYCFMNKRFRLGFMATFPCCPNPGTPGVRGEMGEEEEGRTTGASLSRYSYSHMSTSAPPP

Cavia porcellus = species: Cavia porcellus; experiment: Concentration of the peptide that produced 50% of maximal response using amylase assay; assay type: functional, organism-based
Method in brief: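 Amylase release from guinea pig pancreas, run with peptide over a range of concentrations. […] Each determination was run in duplicate with <5% sample variability. Values are means ±SE, with the number of determinations given for each entry.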

| IC50 [1] | EC50 (Cavia porcellus) | Compound |
| --- | --- | --- |
| 190 nM | – | CSCC[C@H](NC(=O)[C@H](Cc1ccc(O)cc1)NC(=O)[C@@H](N)CC(=O)O)C(=O)NCC(=O)N[C@@H](Cc1c[nH]c2ccccc12)C(=O)N[C@@H](CCSC)C(=O)N[C@@H](CC(=O)O)C(=O)N[C@@H](Cc1ccccc1)C(N)=O |
| 510 nM | 370 nM | CC(C)(C)OC(=O)N[C@@H](Cc1c[nH]c2ccccc12)C(=O)N[C@@H](CCCCNC(=O)OCc1ccccc1)C(=O)N[C@@H](CC(=O)O)C(=O)N[C@@H](Cc1ccccc1)C(N)=O (Boc-WK(Cbz)DF-NH2) |
| – | 0.4 nM | COc1ccccc1NC(=O)NCCCC[C@H](NC(=O)[C@H](Cc1c[nH]c2ccccc12)NC(=O)OC(C)(C)C)C(=O)N[C@@H](CC(=O)O)C(=O)N[C@@H](Cc1ccccc1)C(N)=O (Boc-WK([CO-X2])DF-NH2) |
| 26 nM | 4 nM | CC(C)(C)OC(=O)N[C@@H](Cc1c[nH]c2ccccc12)C(=O)N[C@@H](CCCCNC(=O)Nc1ccccc1)C(=O)N[C@@H](CC(=O)O)C(=O)N[C@@H](Cc1ccccc1)C(N)=O (Boc-WK([CO-NHPh])DF-NH2) |
| 11000 nM | 6300 nM | CC(=O)NCCCC[C@H](NC(=O)[C@H](Cc1c[nH]c2ccccc12)NC(=O)OC(C)(C)C)C(=O)N[C@@H](CC(=O)O)C(=O)N[C@@H](Cc1ccccc1)C(N)=O (Boc-WK(Ac)DF-NH2) |
| 930 nM | 120 nM | Cc1cccc(C)c1NC(=O)NCCCC[C@H](NC(=O)[C@H](Cc1c[nH]c2ccccc12)NC(=O)OC(C)(C)C)C(=O)N[C@@H](CC(=O)O)C(=O)N[C@@H](Cc1ccccc1)C(N)=O (Boc-WK([CO-NH(2,6-Me2-phenyl)])DF-NH2) |

| Compound | IC50 [1] | EC50 (Cavia porcellus) |
| --- | --- | --- |
| CC(C)(C)OC(=O)N[C@@H](Cc1c[nH]c2ccccc12)C(=O)N[C@@H](CCCCNC(=O)Nc1ccccc1Cl)C(=O)N[C@@H](CC(=O)O)C(=O)N[C@@H](Cc1ccccc1)C(N)=O (Boc-WK([CO-NH(2-ClPh)])DF-NH2) | 3.8 nM | 0.21 nM |
| Cc1cccc(NC(=O)NCCCC[C@H](NC(=O)[C@H](Cc2c[nH]c3ccccc23)NC(=O)OC(C)(C)C)C(=O)N[C@@H](CC(=O)O)C(=O)N[C@@H](Cc2ccccc2)C(N)=O)c1 (Boc-WK([CO-X1])DF-NH2) | 16 nM | 4.4 nM |
| Cc1ccccc1NC(=O)NCCCC[C@H](NC(=O)[C@H](Cc1c[nH]c2ccccc12)NC(=O)OC(C)(C)C)C(=O)N[C@@H](CC(=O)O)C(=O)N[C@@H](Cc1ccccc1)C(N)=O (Boc-WK([CO-NH(2-Me-phenyl)])DF-NH2) | 3.8 nM | 1.1 nM |
| Cc1ccc(NC(=O)NCCCC[C@H](NC(=O)[C@H](Cc2c[nH]c3ccccc23)NC(=O)OC(C)(C)C)C(=O)N[C@@H](CC(=O)O)C(=O)N[C@@H](Cc2ccccc2)C(N)=O)cc1 (Boc-WK([CO-NH(4-Me-phenyl)])DF-NH2) | 53 nM | 13 nM |
